Results published in article PMC12709667 (Journal of Clinical Pharmacology, 2025).
Where “and” joins values, the source holds several entries; their conditions need not be identical. Equal entries are not always repeated.

What was measured:
CYP2C9 [1] = molecular target: T1, CYP2C9 (Homo sapiens, UniProt P11712); assay: Cytochrome P450 inhibition; type: in vitro ADME
BCRP = molecular target: T2, BCRP (Homo sapiens, UniProt Q9UNQ0); assay: Transporter substrate assessment; type: in vitro ADME
T2 sequence (Q9UNQ0 1-655): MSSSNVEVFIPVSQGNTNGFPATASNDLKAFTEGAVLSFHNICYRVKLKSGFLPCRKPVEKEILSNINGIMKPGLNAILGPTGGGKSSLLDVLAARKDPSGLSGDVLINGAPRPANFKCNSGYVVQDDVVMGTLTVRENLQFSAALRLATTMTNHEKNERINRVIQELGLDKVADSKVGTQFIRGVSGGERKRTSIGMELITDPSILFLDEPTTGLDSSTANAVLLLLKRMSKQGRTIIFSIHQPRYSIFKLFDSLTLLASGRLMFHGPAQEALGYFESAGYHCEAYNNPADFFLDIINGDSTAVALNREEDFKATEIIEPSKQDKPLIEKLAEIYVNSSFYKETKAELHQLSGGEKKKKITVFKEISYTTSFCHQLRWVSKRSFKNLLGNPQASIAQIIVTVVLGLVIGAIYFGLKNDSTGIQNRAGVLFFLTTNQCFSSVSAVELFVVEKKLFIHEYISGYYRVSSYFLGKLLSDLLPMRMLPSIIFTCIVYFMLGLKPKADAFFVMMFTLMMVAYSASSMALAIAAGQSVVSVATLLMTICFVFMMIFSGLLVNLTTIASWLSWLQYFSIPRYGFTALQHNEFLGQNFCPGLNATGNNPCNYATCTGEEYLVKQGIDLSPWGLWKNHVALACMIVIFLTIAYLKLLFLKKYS

UGT1A3 = molecular target: T3, UGT1A3 (Homo sapiens, UniProt P35503); assay: Phase 2 enzyme substrate assessment; type: in vitro ADME
T3 sequence (P35503 29-534): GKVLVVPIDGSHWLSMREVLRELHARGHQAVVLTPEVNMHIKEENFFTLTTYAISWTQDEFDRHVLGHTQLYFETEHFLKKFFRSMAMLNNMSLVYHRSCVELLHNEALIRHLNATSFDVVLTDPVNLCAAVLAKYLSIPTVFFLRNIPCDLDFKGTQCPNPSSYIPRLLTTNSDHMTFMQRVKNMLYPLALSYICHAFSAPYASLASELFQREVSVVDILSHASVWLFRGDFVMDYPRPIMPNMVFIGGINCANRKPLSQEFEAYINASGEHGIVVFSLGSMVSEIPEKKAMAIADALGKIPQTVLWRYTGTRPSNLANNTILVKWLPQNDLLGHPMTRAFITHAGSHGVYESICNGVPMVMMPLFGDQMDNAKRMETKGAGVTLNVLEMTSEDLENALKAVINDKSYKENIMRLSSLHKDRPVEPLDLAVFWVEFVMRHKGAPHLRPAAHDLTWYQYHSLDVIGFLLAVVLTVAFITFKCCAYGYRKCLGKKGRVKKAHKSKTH

liver fat = conditions: patients with presumed MASH; cited from earlier work
CYP1A2 = molecular target: T4, CYP1A2 (Homo sapiens, UniProt P05177); type: in vitro ADME
T4 sequence (P05177 1-516): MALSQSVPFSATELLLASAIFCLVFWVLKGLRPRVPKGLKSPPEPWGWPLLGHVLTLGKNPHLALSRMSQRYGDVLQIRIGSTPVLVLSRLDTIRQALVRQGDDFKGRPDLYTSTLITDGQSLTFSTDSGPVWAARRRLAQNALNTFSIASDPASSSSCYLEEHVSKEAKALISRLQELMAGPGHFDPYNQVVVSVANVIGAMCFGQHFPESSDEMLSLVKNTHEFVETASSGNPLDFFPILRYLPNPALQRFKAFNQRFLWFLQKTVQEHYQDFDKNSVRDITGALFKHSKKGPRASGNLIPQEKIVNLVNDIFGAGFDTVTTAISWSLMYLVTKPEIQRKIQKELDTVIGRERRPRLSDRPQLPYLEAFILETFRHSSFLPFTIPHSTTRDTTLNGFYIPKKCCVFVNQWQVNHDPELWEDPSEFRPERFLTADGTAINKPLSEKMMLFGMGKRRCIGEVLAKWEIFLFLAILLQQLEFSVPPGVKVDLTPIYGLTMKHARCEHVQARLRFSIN

Human [14C] ADME study = type: in vivo
[2] = First-in-human study Part 3, 100-mg SDD tablet food effect; type: in vivo; conditions: plasma, oral, 200 mg; for AUC: AUC0‐last; for AUC / Cmax: single 200 mg dose of 100‐mg SDD tablets; for half-life: t1/2, single 200 mg dose of 100‐mg SDD tablets
[3] = Quantitative whole-body autoradiography tissue distribution in mice; type: in vivo, mouse; conditions: for association of radioactivity with melanin: pigmented mice
In short: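 Quantitative whole-body autoradiography after dosing with [14C]-labelled test compound, in non-pigmented (albino) and partially pigmented C57 mice. Frozen carcasses were sectioned and imaged at timepoints from 1 h to 168 h postdose to measure tissue radioactivity. Melanin-containing tissues (skin, uveal tract) were included.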

[4] = [14C] metabolism and excretion study in cynomolgus monkeys; type: in vivo, cynomolgus monkey; conditions: for whole blood‐to‐plasma ratio of total radioactivity: based on AUC0‐last; for recovery of radioactivity: by 168 h postdose
In short: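 Male and female cynomolgus monkeys received one oral-gavage dose of 80 mg/kg (2 MBq/kg) [14C]-labelled test compound. Blood, urine and faeces were collected at set times up to 168 h for total radioactivity. Metabolites were profiled by high-resolution LC-MS with online fraction collection and offline counting. The blood:plasma ratio was based on AUC0-last.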

[5] = 28-day Good Laboratory Practice toxicology study; type: in vivo, mouse; conditions: mice
CYP3A4 = CYP3A4 (Homo sapiens, UniProt P08684); assay: biochemical; type: in vitro ADME
CYP2C9 [6] = molecular target: T1, CYP2C9; assay: DDI perpetrator study: tolbutamide probe; type: in vivo; conditions: miricorilant 400 mg once daily as perpetrator

T1 sequence (P11712 whole entry): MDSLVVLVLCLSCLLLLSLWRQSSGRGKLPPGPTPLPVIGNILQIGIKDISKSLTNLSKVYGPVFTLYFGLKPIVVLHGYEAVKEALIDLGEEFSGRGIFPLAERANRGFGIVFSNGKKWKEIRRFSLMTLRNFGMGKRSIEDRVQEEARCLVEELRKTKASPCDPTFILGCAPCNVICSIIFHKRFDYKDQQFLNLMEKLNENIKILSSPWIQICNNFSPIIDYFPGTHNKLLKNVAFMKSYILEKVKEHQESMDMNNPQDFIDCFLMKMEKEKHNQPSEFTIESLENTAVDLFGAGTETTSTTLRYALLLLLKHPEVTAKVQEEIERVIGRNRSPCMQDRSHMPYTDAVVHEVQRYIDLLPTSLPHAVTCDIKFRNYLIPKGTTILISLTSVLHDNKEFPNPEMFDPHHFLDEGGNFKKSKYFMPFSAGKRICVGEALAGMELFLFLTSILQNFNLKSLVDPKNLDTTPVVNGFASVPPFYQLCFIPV
CYP3A4, sequence (P08684 whole entry): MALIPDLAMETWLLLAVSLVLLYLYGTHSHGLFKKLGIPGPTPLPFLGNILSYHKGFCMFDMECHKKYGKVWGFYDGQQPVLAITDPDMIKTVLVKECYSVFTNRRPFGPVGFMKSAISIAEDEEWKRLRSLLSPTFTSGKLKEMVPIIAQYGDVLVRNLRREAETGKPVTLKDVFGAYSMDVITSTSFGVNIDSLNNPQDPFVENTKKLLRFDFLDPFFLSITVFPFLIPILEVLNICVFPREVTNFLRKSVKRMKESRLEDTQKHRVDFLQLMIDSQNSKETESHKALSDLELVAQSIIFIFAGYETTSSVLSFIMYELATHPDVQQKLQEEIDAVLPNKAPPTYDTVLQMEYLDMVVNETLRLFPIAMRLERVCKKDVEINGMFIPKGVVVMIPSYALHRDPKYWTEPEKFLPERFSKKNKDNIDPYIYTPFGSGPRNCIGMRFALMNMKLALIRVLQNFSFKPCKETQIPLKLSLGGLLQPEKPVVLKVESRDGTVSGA

With `O=c1[nH]c(=O)c(Cc2cccc(C(F)(F)F)c2)c([C@H]2CC[C@H](c3ccccc3)CC2)[nH]1` [miricorilant] the IC50 (CYP2C9 [1]) was 7.7 µM, the “time dependence of CYP2C9 inhibition” value (CYP2C9 [1]) was “not time dependent” and the “Substrate of BCRP” value (BCRP) was “not a substrate”. For the same compound, the “Substrate of UGT1A3” value (UGT1A3) was “not a substrate”, the “effect on liver fat” value (liver fat) was “rapid and substantial reduction of liver fat” and the “inhibition of CYP1A2” value (CYP1A2) was “No inhibition”. The “administered radioactivity recovered in excreta” value (Human [14C] ADME study; 240‐h sampling period, mean ± SD) was 93.68 ± 1.63%, the “administered dose recovered in urine” value (Human [14C] ADME study; human, 150 mg oral solution) was 4.56% and the “total radioactivity recovered in feces” value (Human [14C] ADME study; human, 150 mg oral solution) was 89.12% and 89.12 ± 1.16%. It also gave a Cmax (Human [14C] ADME study; male, human, plasma, po, 150 mg) of 343 ng/mL, an administered radioactivity eliminated (Human [14C] ADME study; within the first 48 h post dose) of 19.28 ± 9.01% and an AUC ([2]; Fasted, geometric mean (%CV)) of 1620 ng·h/mL. The AUC ([2]; Fed, geometric mean (%CV)) was 3560 ng·h/mL, the Cmax ([2]; Fasted, geometric mean (%CV)) was 105 ng/mL and the Cmax ([2]; Fed, N = 6, geometric mean (%CV)) was 184 ng/mL. For the same compound, the half-life ([2]; Fasted, geometric mean (%CV)) was 21.1 h, the half-life ([2]; Fed, geometric mean (%CV)) was 19.6 h and the “radioactivity in the lens of the eye” value ([3]; albino mice) was “not present at quantifiable levels”. The “radioactivity in the brain and spinal cord” value ([3]; albino mice, 4 and 8 h) was “low levels”, the “time of peak tissue concentration of radioactivity” value ([3]; albino mice, majority of tissues (pancreas, liver, gall bladder etc.)) was 4 h and the “radioactivity in the liver” value ([3]; mice) was “high concentrations”. For the same compound, the “association of radioactivity with melanin” value [3] was “no long‐term association”, the “association of radioactivity with melanin” value ([3]; listed as [^14C]‐miricorilant) was “no affinity” and the elimination in urine ([4]; female monkeys) was 0.74 ± 0.11%. The fecal elimination ([4]; female monkeys) was 78.51 ± 8.77%, the “time at which plasma radioactivity was below the limit of detection” value ([4]; female monkeys) was 96 h and the “whole blood‐to‐plasma ratio of total radioactivity” value ([4]; female monkeys) was 0.66. The recovery of radioactivity ([4]; female monkeys) was 88.08 ± 4.03%, the elimination in urine ([4]; male monkeys) was 0.96 ± 0.08% and the fecal elimination ([4]; male monkeys) was 72.2 ± 11.20%. For the same compound, the “time at which plasma radioactivity was below the limit of detection” value ([4]; male monkeys) was 144 h, the “whole blood‐to‐plasma ratio of total radioactivity” value ([4]; male monkeys) was 0.75 and the recovery of radioactivity ([4]; male monkeys) was 80.88 ± 11.60%. For the same compound, the “adverse effects in 28‐day toxicology study” value [5] was “No adverse effects”, the IC50 (CYP3A4) was 3.4 µM and the “time dependence of CYP3A4 inhibition” value (CYP3A4) was “not time dependent”. For the same compound, the “clinical inhibition of CYP2C9” value (CYP2C9 [6]) was “does not inhibit”.
